Results: ChEMBL document CHEMBL1129682, “(S)-(-)-4-[4-[2-(isochroman-1-yl)ethyl]-piperazin-1-yl] benzenesulfonamide, a selective dopamine D4 antagonist” (J Med Chem, 1996)

Target: T1, 5-hydroxytryptamine receptor 1A (Rattus norvegicus, UniProt P19327)
T1 sequence (P19327 whole entry): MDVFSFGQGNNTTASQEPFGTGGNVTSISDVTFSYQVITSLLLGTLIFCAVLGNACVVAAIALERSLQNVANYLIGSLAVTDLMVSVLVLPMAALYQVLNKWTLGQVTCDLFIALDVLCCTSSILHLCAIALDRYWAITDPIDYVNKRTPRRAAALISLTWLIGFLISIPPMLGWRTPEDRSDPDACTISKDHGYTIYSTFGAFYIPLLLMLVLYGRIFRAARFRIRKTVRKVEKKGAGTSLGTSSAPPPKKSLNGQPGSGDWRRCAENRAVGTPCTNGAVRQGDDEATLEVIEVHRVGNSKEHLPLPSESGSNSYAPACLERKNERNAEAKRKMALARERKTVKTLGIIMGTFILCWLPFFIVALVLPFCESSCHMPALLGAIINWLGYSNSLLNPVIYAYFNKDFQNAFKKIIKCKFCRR
Assay: Binding affinity of [3H]-8-OH-DPAT towards 5-hydroxytryptamine 1A receptor in cloned mammalian receptor expressed in cultured cells or from rat whole brain.
Format: cell-based
Procedure, shortened: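 Radioligand displacement with [3H]-8-OH-DPAT on membranes from cloned mammalian 5-HT1A receptor expressed in cultured cells.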

Row | Compound | Ki [nM]
1 | NS(=O)(=O)c1ccc(N2CCN(CC[C@@H]3OCCc4ccccc43)CC2)cc1 [SONEPIPRAZOLE] | > 3700
2 | COc1ccc(N2CCN(CCC3OCCc4ccccc43)CC2)cc1 (stereo not given) | 1100

Target: Serotonin 2 (5-HT2) receptor (Rattus norvegicus, UniProt P30994+P08909+P14842)
Assay: Binding affinity of [3H]ketanserin towards 5-hydroxytryptamine 2 receptor in cloned mammalian receptor expressed in cultured cells or from rat whole brain.
Format: cell-based

Row | Compound | Ki [nM]
3 | NS(=O)(=O)c1ccc(N2CCN(CC[C@@H]3OCCc4ccccc43)CC2)cc1 [SONEPIPRAZOLE] | > 1800
4 | COc1ccc(N2CCN(CCC3OCCc4ccccc43)CC2)cc1 (stereo not given) | 76

Target: T2, Adrenergic receptor alpha-1 (Rattus norvegicus, UniProt P15823+P23944+P43140)
T2 sequence (P15823 whole entry): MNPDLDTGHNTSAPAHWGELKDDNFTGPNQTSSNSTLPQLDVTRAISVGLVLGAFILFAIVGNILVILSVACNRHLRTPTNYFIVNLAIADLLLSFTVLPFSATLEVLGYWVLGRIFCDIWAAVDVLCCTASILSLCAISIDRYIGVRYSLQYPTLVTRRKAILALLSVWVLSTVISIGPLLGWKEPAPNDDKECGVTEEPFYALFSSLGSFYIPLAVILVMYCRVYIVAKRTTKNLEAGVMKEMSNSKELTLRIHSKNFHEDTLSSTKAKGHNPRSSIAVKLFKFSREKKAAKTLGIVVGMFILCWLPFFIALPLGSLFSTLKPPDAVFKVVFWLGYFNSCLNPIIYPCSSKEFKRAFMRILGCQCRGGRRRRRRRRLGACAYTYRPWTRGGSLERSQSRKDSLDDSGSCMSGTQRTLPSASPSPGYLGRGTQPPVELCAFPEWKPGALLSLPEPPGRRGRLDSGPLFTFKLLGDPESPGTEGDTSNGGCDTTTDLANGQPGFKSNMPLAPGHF
T2 sequence (P23944 whole entry): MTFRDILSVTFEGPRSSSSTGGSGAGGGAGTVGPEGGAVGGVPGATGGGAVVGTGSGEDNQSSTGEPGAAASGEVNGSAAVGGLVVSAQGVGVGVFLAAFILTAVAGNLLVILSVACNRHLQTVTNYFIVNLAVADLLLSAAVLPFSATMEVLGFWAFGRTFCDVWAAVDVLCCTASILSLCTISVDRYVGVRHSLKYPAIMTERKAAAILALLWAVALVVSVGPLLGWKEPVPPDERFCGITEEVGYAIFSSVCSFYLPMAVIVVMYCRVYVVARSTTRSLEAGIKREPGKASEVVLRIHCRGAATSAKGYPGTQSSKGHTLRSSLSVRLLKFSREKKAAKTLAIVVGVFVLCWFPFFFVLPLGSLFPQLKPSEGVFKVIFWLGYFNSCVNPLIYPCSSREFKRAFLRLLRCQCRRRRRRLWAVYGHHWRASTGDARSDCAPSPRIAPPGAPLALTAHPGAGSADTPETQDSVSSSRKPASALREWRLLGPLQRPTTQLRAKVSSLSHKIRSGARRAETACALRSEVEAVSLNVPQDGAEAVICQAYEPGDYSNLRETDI
T2 sequence (P43140 whole entry): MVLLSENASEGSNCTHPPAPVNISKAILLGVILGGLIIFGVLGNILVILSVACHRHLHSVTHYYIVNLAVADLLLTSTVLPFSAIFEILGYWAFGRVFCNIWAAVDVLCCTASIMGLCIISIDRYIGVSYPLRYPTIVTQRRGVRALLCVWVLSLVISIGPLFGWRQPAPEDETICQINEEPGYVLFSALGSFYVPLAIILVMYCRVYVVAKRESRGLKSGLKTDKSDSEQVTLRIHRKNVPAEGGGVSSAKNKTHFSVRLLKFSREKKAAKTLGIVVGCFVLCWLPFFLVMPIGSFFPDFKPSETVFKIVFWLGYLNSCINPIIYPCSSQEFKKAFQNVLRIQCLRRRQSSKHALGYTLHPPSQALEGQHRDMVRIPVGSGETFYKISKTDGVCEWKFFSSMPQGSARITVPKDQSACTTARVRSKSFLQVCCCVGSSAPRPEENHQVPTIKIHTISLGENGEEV
Assay: […] against binding of [3H]prazosin to cloned mammalian Alpha-1 adrenergic receptor expressed in cultured cells or from rat whole brain […]
Format: cell-based

Row | Compound | Ki [nM]
5 | NS(=O)(=O)c1ccc(N2CCN(CC[C@@H]3OCCc4ccccc43)CC2)cc1 [SONEPIPRAZOLE] | > 4900
6 | COc1ccc(N2CCN(CCC3OCCc4ccccc43)CC2)cc1 (stereo not given) | 1280

Target: T3, D(4) dopamine receptor (Rattus norvegicus, UniProt P30729)
T3 sequence (P30729 whole entry): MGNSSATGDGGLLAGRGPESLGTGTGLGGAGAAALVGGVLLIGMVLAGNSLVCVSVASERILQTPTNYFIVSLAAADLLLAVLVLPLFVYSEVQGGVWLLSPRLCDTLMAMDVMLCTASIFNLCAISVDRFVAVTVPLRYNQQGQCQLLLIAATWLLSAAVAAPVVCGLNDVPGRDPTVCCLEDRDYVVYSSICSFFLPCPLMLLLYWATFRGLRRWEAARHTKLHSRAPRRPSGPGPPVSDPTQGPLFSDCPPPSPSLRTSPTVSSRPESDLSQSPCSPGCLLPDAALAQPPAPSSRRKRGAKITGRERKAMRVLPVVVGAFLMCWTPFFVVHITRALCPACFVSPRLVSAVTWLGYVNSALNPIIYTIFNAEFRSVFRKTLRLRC
Assay: Binding affinity of [3H]spiperone towards Dopamine receptor D4 expressed in cultured cells or from rat whole brain.
Format: cell-based

Row | Compound | Ki [nM]
7 | NS(=O)(=O)c1ccc(N2CCN(CC[C@@H]3OCCc4ccccc43)CC2)cc1 [SONEPIPRAZOLE] | 7.2
8 | COc1ccc(N2CCN(CCC3OCCc4ccccc43)CC2)cc1 (stereo not given) | 1.4

Target: D(3) dopamine receptor (Rattus norvegicus, UniProt P19020)
Assay: Binding affinity of [3H]spiperone towards Dopamine receptor D3 in cloned mammalian receptor expressed in cultured cells or from rat whole brain.
Format: cell-based
Procedure, shortened: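 Radioligand displacement on membranes from cloned mammalian receptors expressed in cultured cells. D1 used [3H]SCH23390 and D3 used [3H]spiperone.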

Sequence of D(3) dopamine receptor (P19020 whole entry): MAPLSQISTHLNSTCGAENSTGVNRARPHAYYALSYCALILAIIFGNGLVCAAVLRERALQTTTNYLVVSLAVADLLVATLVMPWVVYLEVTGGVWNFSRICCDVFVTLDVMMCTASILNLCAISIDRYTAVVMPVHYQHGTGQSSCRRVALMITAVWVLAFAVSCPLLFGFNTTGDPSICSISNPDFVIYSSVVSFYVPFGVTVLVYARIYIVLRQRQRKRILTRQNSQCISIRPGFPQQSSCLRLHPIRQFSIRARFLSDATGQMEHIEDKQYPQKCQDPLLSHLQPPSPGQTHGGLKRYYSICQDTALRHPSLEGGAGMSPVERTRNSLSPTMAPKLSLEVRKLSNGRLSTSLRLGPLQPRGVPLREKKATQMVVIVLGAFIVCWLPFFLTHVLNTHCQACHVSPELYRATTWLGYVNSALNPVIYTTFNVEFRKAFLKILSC

Row | Compound | Ki [nM]
9 | NS(=O)(=O)c1ccc(N2CCN(CC[C@@H]3OCCc4ccccc43)CC2)cc1 [SONEPIPRAZOLE] | 5800
10 | COc1ccc(N2CCN(CCC3OCCc4ccccc43)CC2)cc1 (stereo not given) | 1200

Target: D(2) dopamine receptor (Rattus norvegicus, UniProt P61169)
Assay: Binding affinity of [3H]U-86170 towards Dopamine receptor D2 in cloned mammalian receptor expressed in cultured cells or from rat whole brain
Format: cell-based

Sequence of D(2) dopamine receptor (P61169 whole entry): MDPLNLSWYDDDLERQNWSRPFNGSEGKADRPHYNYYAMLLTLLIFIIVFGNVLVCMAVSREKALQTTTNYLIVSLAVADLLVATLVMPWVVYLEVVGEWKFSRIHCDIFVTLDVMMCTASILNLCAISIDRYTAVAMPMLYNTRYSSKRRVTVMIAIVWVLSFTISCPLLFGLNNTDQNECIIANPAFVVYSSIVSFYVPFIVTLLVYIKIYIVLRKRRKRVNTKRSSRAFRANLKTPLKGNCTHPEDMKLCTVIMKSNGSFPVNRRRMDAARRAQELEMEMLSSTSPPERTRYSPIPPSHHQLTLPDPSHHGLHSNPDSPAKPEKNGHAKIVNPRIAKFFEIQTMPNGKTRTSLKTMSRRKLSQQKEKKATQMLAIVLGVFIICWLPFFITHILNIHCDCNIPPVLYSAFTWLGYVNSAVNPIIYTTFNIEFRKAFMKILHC

Row | Compound | Ki [nM]
11 | NS(=O)(=O)c1ccc(N2CCN(CC[C@@H]3OCCc4ccccc43)CC2)cc1 [SONEPIPRAZOLE] | > 4300
12 | COc1ccc(N2CCN(CCC3OCCc4ccccc43)CC2)cc1 (stereo not given) | 1100

Target: D(1A) dopamine receptor (Rattus norvegicus, UniProt P18901)
Assay: Binding affinity of [3H]SCH-23,390 towards Dopamine receptor D1 in cloned mammalian receptor expressed in cultured cells or from rat whole brain.
Format: cell-based

Sequence of D(1A) dopamine receptor (P18901 whole entry): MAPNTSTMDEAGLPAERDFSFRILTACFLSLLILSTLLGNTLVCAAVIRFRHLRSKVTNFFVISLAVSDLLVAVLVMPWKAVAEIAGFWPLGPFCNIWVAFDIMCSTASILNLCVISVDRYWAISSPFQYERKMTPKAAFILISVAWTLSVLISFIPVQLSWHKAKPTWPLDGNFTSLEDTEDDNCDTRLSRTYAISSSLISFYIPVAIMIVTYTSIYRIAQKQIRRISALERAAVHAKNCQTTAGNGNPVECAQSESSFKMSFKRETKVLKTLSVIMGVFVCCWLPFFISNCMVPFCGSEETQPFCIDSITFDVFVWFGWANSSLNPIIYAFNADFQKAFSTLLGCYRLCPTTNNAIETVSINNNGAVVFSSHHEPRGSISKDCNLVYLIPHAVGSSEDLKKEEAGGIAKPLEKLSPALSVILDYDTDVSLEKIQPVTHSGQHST

Row | Ki [nM] | Compound
13 | > 2400 | COc1ccc(N2CCN(CCC3OCCc4ccccc43)CC2)cc1 (stereo not given)

Target: T4, Adrenergic receptor alpha-2 (Rattus norvegicus, UniProt P22086+P19328+P22909)
T4 sequence (P22086 whole entry): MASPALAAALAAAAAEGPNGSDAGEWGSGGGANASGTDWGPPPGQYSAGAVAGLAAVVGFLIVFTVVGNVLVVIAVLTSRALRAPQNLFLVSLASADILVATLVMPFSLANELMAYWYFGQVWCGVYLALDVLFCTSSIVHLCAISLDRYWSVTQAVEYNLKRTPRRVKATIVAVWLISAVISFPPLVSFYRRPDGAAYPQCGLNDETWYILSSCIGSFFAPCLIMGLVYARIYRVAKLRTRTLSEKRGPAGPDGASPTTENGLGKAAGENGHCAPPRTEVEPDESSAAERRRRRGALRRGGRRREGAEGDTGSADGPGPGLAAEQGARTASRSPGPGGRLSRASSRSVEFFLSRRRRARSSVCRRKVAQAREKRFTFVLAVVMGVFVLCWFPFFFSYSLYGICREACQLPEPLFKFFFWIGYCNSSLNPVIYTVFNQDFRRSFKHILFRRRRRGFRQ
T4 sequence (P19328 whole entry): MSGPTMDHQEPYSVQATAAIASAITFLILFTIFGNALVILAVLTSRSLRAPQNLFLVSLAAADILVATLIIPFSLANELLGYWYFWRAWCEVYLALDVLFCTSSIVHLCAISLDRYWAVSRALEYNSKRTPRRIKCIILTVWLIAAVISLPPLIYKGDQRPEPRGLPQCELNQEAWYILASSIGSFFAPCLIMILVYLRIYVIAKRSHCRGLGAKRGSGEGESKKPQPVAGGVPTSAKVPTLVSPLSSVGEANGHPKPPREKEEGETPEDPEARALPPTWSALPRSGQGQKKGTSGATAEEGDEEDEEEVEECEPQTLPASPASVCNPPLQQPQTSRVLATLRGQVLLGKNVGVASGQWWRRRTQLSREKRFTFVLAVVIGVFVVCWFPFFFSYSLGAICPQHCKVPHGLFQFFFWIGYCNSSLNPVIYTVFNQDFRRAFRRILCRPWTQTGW
T4 sequence (P22909 whole entry): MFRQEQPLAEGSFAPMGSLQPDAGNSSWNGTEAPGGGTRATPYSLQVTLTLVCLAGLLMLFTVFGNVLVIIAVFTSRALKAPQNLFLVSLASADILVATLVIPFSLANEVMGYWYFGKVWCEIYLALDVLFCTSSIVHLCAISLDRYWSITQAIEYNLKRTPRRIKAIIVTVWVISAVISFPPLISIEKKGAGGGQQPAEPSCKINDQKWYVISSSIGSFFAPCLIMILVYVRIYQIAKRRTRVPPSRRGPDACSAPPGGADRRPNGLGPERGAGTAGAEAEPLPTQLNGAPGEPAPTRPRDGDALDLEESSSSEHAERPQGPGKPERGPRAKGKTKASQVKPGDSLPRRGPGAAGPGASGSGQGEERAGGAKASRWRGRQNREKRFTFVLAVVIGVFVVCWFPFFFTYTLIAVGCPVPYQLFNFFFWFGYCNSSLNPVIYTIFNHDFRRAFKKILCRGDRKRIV
Assay: […] against binding of [3H]clonidine to cloned mammalian Alpha-2 adrenergic receptor expressed in cultured cells or from rat whole brain

Row | Compound | Ki [nM]
14 | NS(=O)(=O)c1ccc(N2CCN(CC[C@@H]3OCCc4ccccc43)CC2)cc1 [SONEPIPRAZOLE] | > 2600
15 | COc1ccc(N2CCN(CCC3OCCc4ccccc43)CC2)cc1 (stereo not given) | 1800
